TRPC6 activator = activators of mouse TRPC6 channel; AID 2550; HEK293-TRPC6 membrane potential dye fluorescence; hits give high values; B-score at 10 µM; 0.13% of 310,000 active; Q61143;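 active means B-score of the integrated fluorescence ratio above library mean plus 3 SD, and starting fluorescence ratio within library mean plus 5 SD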;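 further: higher score means more depolarization so channel activation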
TRPC4 potent = allosterically enhances the mouse TRPC4 cation channel | HEK293 TRPC4beta/mu-opioid, DAMGO EC20, Fluo-4 Ca2+ flux; hits give high values | Q9QUQ5 | B-score at 10 µM | 0.42% of 310,000 active;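 active means B-score of calcium response area above 5 SD of library B-scores, with initial fluorescence ratio within 5 SD of library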;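 further: B-score of integrated fluorescence ratio over time as area under calcium response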
Target sequence (Q9QUQ5 whole entry, looked up): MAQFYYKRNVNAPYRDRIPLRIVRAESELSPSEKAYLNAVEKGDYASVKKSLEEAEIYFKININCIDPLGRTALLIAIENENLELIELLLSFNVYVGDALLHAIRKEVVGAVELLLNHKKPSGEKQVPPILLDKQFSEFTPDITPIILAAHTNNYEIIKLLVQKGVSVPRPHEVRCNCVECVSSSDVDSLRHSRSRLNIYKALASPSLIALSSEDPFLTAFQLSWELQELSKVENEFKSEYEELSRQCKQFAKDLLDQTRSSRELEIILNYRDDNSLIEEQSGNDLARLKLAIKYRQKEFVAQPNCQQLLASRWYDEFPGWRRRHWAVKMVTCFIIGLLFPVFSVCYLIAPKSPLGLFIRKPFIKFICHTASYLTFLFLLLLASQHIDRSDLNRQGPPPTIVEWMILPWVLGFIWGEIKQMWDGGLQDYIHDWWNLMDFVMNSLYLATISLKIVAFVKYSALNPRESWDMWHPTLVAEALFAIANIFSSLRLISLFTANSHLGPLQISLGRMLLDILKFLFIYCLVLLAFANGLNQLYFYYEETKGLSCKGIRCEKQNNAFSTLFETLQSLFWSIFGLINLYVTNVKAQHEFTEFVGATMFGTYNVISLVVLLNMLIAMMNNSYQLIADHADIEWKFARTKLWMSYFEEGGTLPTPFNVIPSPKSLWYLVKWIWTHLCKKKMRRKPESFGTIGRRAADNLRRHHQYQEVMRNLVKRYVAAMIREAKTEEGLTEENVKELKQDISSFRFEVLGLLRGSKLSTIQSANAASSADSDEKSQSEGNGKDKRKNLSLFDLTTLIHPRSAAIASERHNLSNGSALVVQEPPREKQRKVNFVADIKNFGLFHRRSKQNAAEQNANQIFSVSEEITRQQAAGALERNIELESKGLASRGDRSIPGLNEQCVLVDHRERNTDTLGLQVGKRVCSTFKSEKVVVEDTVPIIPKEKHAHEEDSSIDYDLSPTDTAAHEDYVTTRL
TRPC4 inh = inhibitors of mouse TRPC4 channel. B-score at 10 µM. 0.39% of 300,000 active. AID 2247. HEK293 TRPC4beta/mu-opioid, DAMGO-evoked Fluo4 calcium flux; hits give low values;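 active means B-score over 3 SD under the library average, no early fluorescence shift, positive overall ratio signal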
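Assay system: HEK293 cells with stable TRPC4beta plus mu-opioid receptor expression; Probe or stimulus: DAMGO in two steps, submaximal then maximal; Dosing: single-point compound dosing; Measured by: Fluo4 calcium-dye fluorescence, kinetic read; Read-out basis: B score from integrated Fluo4 fluorescence ratio.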
TRPC4 agonist = activators of mouse TRPC4 channel | B-score at 10 µM | Q9QUQ5 | HEK293 TRPC4beta/mu-opioid, Fluo4 calcium fluorescence; hits give high values | 0.49% of 310,000 active;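 active means B-score above 5 SD of library B-scores, and initial fluorescence ratio not above library mean plus 5 SD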;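 further: positive B-score marks a calcium rise read as TRPC4 activation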
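Test system: HEK293 cells stably co-expressing mouse TRPC4beta and mu-opioid receptor | Schedule: Fluo4 dye loading 45 min at room temperature, 110 s recording | Measured by: Kinetic Fluo4 calcium fluorescence, 5 s baseline at 1 Hz | Evaluation: B score of integrated ratio | Controls: Buffer (low) and maximal DAMGO (high)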
TRPC6 inhibitor = blocks the mouse TRPC6 cation channel | Q61143 | HEK293-TRPC6, membrane potential dye, ACh-evoked depolarization; hits give low values | B-score at 10 µM | 1.1% of 310,000 active | AID 2553;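 active means B-score under library mean minus 3 SD, initial fluorescence not abnormally high, positive integrated signal ratio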;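 further: B-score derived from integrated fluorescence ratio over the kinetic read; more negative B-score means stronger inhibition of depolarization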
* hit, by the source's call; i = inactive; ! = not confirmed by another sample. Rows were chosen to be rich in hits. Some 2.3% of all compounds tested hit in one or more screens of this group.

SMILES	TRPC6 activator	TRPC4 potent	TRPC4 inh	TRPC4 agonist	TRPC6 inhibitor
O=C(C1CC1)N1CCc2cc(Br)cc(S(=O)(=O)NCCCN3CCCC3)c21	i	i	i	60*	i
O=C(CC1C(=O)NCCN1Cc1cccc(Oc2ccccc2)c1)NCCc1ccccn1 (stereo not given)	i	i	i	115*	i
COc1ccc(C)cc1N(C(=O)c1snc(C(N)=O)c1N)C(C(=O)NC1CCCC1)c1ccc(F)cc1 (stereo not given)	i	i	-11*	i	i
CCCOc1ccc(CSC(=N)N)cc1C(=O)OC	i	i	i	185*	i
O=C(O)c1cn(-c2ccc(F)cc2)c2cc(Cl)c(F)cc2c1=O	i	i	i	i	i
COC(=O)Nc1ccc(N2CCOCC2)c(S(=O)(=O)N2CCOCC2)c1	i	i	i	i	i
CCCCN1/C(=C/c2ccc3ccccc3[n+]2CC)Sc2ccccc21	i	i	i	204*	i
CCOc1ccc(N=CNc2ccc(OCC)cc2)cc1	i	15*	i	i	i
COc1ccc(C(CC(=O)NC(C)c2ccc(-c3ccccc3)cc2)NC(C)=O)cc1 (stereo not given)	i	i	i	i	i
CCC(C(=O)Nc1ccccc1OC)n1c(C(=O)OC)cc2ccsc21 (stereo not given)	i	15*	i	i	i
Cc1cc(OCCCCn2ccnc2)cc(C)c1Cl	i	i	i	141*	i
CC(C)NS(=O)(=O)c1ccc(NC(=O)C(C)Oc2ccc(C(=O)c3ccccc3)cc2)cc1 (stereo not given)	i	44*	i	i	i
COc1ccc(OCCNC(=O)C(c2ccccc2)c2ccccc2)cc1	i	i	i	i	i
CCCCNC(=O)CCC(=O)Nc1ccc2nc(N3CCOCC3)cc(C)c2c1	i	i	i	i	i
CC(C)(C)c1ccc(OCc2ccc(C(=O)N3CCOCC3)o2)cc1	i	i	i	i	i
COc1ccc(CCNC/C=C/c2ccccc2)cc1	i	i	i	106*	i
O=C(NC1CC1)C1=C[C@H](c2csc3ccccc23)C[C@H](OCc2ccc(CO)cc2)O1	i	i	i	113*	i
O=C(COC(=O)c1nc(Cl)ccc1Cl)c1ccccc1Cl	i	137*	i	i	i
COCc1ccc(CN2CCCC(CCC(=O)NCc3cccc(OC)c3)C2)o1 (stereo not given)	i	i	i	i	i
CN(C(=S)NCCN1CCOCC1)C(c1ccccc1)c1ccccc1	i	i	i	i	i
Cn1c(=O)[nH]c(=O)c2c1nc(Br)n2Cc1cccc(Br)c1	i	i	i	i	i
CN(CCNC(=O)c1ccc(/C=N/O)nc1)Cc1ccccc1	i	22*	i	i	i
O=C(O)CCc1nn2c3ccccc3n(Cc3ccccc3F)c2nc1=O	i	i	i	i	i
CN(CCc1ccccc1)C(=O)c1cc(COc2ccc(F)cc2Cl)on1	i	i	i	i	i
CCCCN(CC)CCCNC(=O)Cn1nc(Cc2ccncc2)c2ccccc2c1=O	i	i	i	133*	i
SMILES	TRPC6 activator	TRPC4 potent	TRPC4 inh	TRPC4 agonist	TRPC6 inhibitor
CC1Sc2ccc(S(=O)(=O)N3CCC(C(=O)N(C)Cc4ccccc4)CC3)cc2NC1=O (stereo not given)	i	i	i	i	i
CCCN(CCC)CCCNC(=O)C1CCC(CNS(=O)(=O)c2cccc3nsnc23)CC1 (stereo not given)	i	i	i	103*	i
CN(CC1CCCN(CCc2cccc(C(F)(F)F)c2)C1)C(=O)c1cc2ccccc2o1 (stereo not given)	i	i	-8*	i	i
Cc1cc(/C=C2/C(=O)N(C)C(=S)N2C)ccc1N1CCCC1	i	i	i	i	i
Cc1ccc(Nc2cc(C)nc3ccc(C)cc23)cc1	i	i	-6*	i	i
O=C(Nc1ccccc1)C1=C[C@H](c2csc3ccccc23)C[C@H](OCc2ccc(CO)cc2)O1	i	14*	i	i	i
CN(Cc1ccccc1)C(=O)c1cn(C)c2ccc(S(=O)(=O)N3CCCC3)cc2c1=O	i	12*	i	i	i
Cc1c(CCOC(=O)c2cccc([N+](=O)[O-])c2)sc[n+]1CC(=O)c1ccccc1	i	i	-6*	i	i
O=C(Cn1c(=O)oc2cccnc21)Nc1ccccc1Oc1ccc(Cl)cc1Cl	i	i	i	i	i
COc1ccc(C(NC=O)c2cc(OC)c(OC)cc2Br)cc1OC (stereo not given)	i	i	i	i	i
C/C(=N\O)c1ncc(C(F)(F)F)cc1Cl	i	i	i	i	i
Cc1ccc(C)c2[nH]c(=O)c(CN(Cc3nnnn3C3CCCCC3)CC3CCCO3)cc12 (stereo not given)	i	i	-6*	i	i
CCOC(=O)C1(CCCc2ccccc2)CCN(Cc2cn(CC)nc2C)CC1	i	i	i	124*	i
Cc1ccccc1C1c2[nH]c3ccccc3c2C[C@H]2C(=O)N(C3CCN(Cc4ccccc4)CC3)CC(=O)N12 (stereo not given in full)	i	i	i	48*	i
Cc1[nH]c2ccccc2c1C(c1ccccn1)N1CCCC1 (stereo not given)	i	i	i	i	i
Cc1ccc2cc(C(c3nnnn3C3CCCC3)N3CCOCC3)c(=O)[nH]c2c1C (stereo not given)	i	i	i	i	i
COc1ccc(Nc2cc(C)nc3ccc(OC)cc23)cc1	i	i	-6*	i	i
CCc1nnc(NC(=O)CSc2nnc(-c3ccccc3OC)n2-c2ccc(C)cc2)s1	i	i	i	i	i
COc1c(Cl)cc(Cl)cc1CNCCNCCO	i	11*	i	i	i
CCN(CC(=O)NCc1ccccn1)S(=O)(=O)c1cc(Cl)ccc1Cl	i	i	i	i	i
COc1ccc2c(C)cc(N3CCN(c4ccc(F)cc4)CC3)nc2c1	i	i	i	i	i
Cn1c(N2CCN(C(=O)Nc3ccc(F)cc3)CC2)nc2ccccc21	i	i	i	88*	i
O=[N+]([O-])c1ccc2c(c1)/C(=N\O)c1ccccc1-2	i	i	i	i	i
C=CCc1ccc(OCC(O)CN2CCN(Cc3ccc(Cl)cc3)CC2)c(OC)c1 (stereo not given)	i	10*	i	i	i
Cc1ccc(-c2nn(-c3ccccc3)cc2CNCc2ccccc2)cc1	i	i	i	i	i
CCOC(=O)Cc1ncccc1C(=O)Nc1ccc(Oc2ccccc2)cc1	i	i	i	i	i
Cc1ccc(N=C2C(=O)Nc3ccccc32)cc1	i	i	i	i	i
